# STAT1 activator: STAT1 signaling activation | NIH 3T3 STAT1-luciferase reporter, IFN-gamma, luminescence; 100% = IFN-gamma alone, no compound | activation (% of control), % at 5.5 µM | 2.6% of 200,000 active | AID 932;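 active = activation above the screen-wide mean activation plus 3 SD, cut at about 130% in these data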;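 also: raw ratio to IFN-gamma control signal so 100% means no change and 0% no light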
# FLuc act counter: affects firefly luciferase, flagging false hits in luciferase stimulation screens; P08659; ATPlite luciferase biochemical, luminescence, 10 min; 0 = ATP-free wells, 1 = DMSO control; activation factor at 10 µM; 200,000 tested, under 10 active; AID 1027;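 active = luciferase activation factor, scaled between plate controls, of at least 2 with compound at 10 µM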
# Target sequence (P08659 whole entry, looked up): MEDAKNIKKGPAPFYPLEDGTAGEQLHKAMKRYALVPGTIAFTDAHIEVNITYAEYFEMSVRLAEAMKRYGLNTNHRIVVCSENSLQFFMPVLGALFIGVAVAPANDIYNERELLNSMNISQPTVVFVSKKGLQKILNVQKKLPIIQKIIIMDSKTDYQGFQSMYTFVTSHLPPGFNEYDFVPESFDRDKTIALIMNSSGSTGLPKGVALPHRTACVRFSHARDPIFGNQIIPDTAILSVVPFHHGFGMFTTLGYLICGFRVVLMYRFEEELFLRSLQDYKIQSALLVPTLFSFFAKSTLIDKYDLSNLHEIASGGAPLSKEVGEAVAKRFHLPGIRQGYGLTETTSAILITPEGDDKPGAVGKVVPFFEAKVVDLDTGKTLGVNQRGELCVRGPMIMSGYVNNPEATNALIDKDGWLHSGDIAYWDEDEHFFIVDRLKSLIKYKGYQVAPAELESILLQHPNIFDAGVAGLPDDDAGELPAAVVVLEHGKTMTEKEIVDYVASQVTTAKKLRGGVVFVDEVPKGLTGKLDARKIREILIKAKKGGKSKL
#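 System: Luciferase/luciferin detection reagent, cell-free biochemical luciferase assay | Medium: PBS buffer for ATP | Dosing: Test compounds dosed from 2 mM stocks in 100% DMSO | Timing: 10 min at ambient temperature | Signal: Luminescence measurement of luciferase light output | Evaluation: Luciferase activation, seen as luminescence increase over controls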
# NF-kB expr up: NF-kB expression increase, human neuronal cells | 1.6% of 190,000 active | fold change at 12.5 µM | NF-kB reporter expression; hits give high values | AID 1239; in the data active = fold change above about 3.3
# FLuc inh counter: Photinus pyralis luciferase inhibition counter-screen | ATPLite firefly luciferase biochemical luminescence, 10 min | inhibition, % at 10 µM | AID 1006 | 1.5% of 200,000 active | P08659;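 active = inhibition above about 50% when tested at 10 µM, limit read from the data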
# APP 5'UTR act: activates APP 5'UTR luciferase reporter. activation, % at 2 µM. SH-SY5Y APP 5'UTR luciferase reporter, luminescence; zero percent = DMSO vehicle wells. 1% of 190,000 active. AID 1276;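 active = activation above a set limit, based on mean plus 3 SD of controls, cut at about 140% in these data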
# Numbers without * were called inactive; . = no result given. This is a sample that favours compounds with a hit; in the whole collection about 4.3% have one here.
SMILES,STAT1 activator,FLuc act counter,NF-kB expr up,FLuc inh counter,APP 5'UTR act
Clc1ccc(-c2cc(COc3ccccc3)on2)cc1,132*,1,1.9,4,42
CCN(CC)c1ccc(NC(=O)Nc2ccc(C(C)=O)cc2)cc1,109,1,0.91,-2,27
Cc1ccc2nc(-c3ccc(N4C(=N)SC5CS(=O)(=O)CC54)cc3)sc2c1 (stereo not drawn),130*,0.8,1.2,16,71
O=C(Nc1cccc(Cl)c1)N(Cc1nc2ccccc2c(=O)[nH]1)Cc1cccs1,104,1,0.8,-2,1
O=C(Nc1ccccc1N1CCOCC1)c1ccc(Cl)nc1,103,1,1.1,0,-7
CCC(=O)Nc1cccc(NC(=S)NC(=O)c2cccs2)c1,132*,0.9,1.8,10,32
O=C(N/N=C/c1cccnc1)c1ccc([N+](=O)[O-])cc1,101,0.3,0.94,67*,-5
Cc1ccc(C(=O)/C=C/Nc2ccccc2C(N)=O)o1,120,0.4,1.4,63*,30
CC(C)CNC(=S)Nc1ccc(Oc2ccccc2)cc1,106,1.1,1.1,-9,-4
Cc1ccc(-n2nc(C)c(NC(=O)CCl)c2C)cc1,102,1,1.3,-3,22
Cc1ccc(NC(=S)N(Cc2ccco2)C2CCN(C(C)C)CC2)cc1,92,1,1.2,1,16
COc1cccc(CCc2nnc(CCC(=O)N3CCN(Cc4ccccn4)CC3)o2)c1,100,1,.,-3,19
N/C(=N\OC(=O)c1cc(Cl)ccc1Cl)c1cccnc1,125,0.8,2,16,8
CCN(CC)C(=O)c1cn(-c2ccccc2)nc1-c1ccc2c(c1)OCCO2,90,1,1,-2,-6
Cc1cc2nc(C3CCN(C(=S)NCCCOC(C)C)CC3)[nH]c2cc1C,97,1,0.8,-1,-9
COC(=O)C(C)NC(=O)CNS(=O)(=O)c1ccc(F)cc1 (stereo not drawn),110,1,1.1,-2,-15
Cc1ccc2c(c1)nnn2C1CCN(CC(=O)NNC(=O)c2ccco2)CC1,99,1.1,1.2,-6,-16
O=C(COC(=O)c1ccccc1Cc1ccccc1)Nc1ccc(SC(F)F)cc1,132*,1,1.2,-4,93
CNC(=O)NC(=O)C(C)OC(=O)c1c2c(nc3ccccc13)/C(=C/c1cccs1)CC2 (stereo not drawn),130*,0.9,1.1,10,18
COC(=O)c1ccc(N=NNc2ccccc2)cc1,146*,0.9,2.5,15,63
Clc1ccc(/C=N/NC2=Nc3cccc4cccc2c34)cc1,135*,0.7,1.4,28,70
N#CC1(c2ccc(NC(=O)c3ccccc3)cc2)CCCC1,147*,0.4,3,61*,108
O=C(Nc1ccc2c(c1)CCC2)c1ccc(Cl)nc1,163*,0.7,4*,30,96
CNc1ccccc(-c2ccc3cc4c(cc3n2)OCO4)c1=O,123,0.5,1.7,53*,72
COc1ccc(CNC(=O)COC(=O)c2ccccn2)cc1,102,1.1,1,-7,6
SMILES,STAT1 activator,FLuc act counter,NF-kB expr up,FLuc inh counter,APP 5'UTR act
O=C(N/N=C/c1ccc[nH]1)c1ccc(Cl)cc1,108,0.4,2.2,57*,6
O=c1c2c(nc3n1CCCCC3)sc1c(O)c(Br)ccc12,89,0.2,1.5,81*,83
COc1cccc(NC(=O)c2ccc(NC(=O)C(C)C)cc2)c1,112,0.7,1.9,28,31
Cc1cc(C)nc(Nc2n[nH]c(-c3ccccc3Cl)n2)n1,113,0.4,1.1,58*,39
COC(=O)CSCC(=O)Nc1nnc(-c2cccc(C)c2)s1,86,0.9,1.1,9,7
S=c1sc(SCCOc2ccccc2)nn1-c1ccccc1,108,1.2,1.1,-19,-10
CCOc1ccc(/C=C/C(=O)Nc2ccccc2C(F)(F)F)cc1,105,0.9,1.5,9,15
COc1cc(C(C(=O)NC2CCCC2)N(C(=O)Cc2cccs2)C2CC2)cc(OC)c1OC (stereo not drawn),99,1.1,1.4,-6,-2
Cc1ccc(Nc2nc(N)nc(CC#N)n2)cc1,137*,0.9,1.5,8,43
Nc1nnc(-c2ccc(Cl)c(Cl)c2)s1,119,1,1.5,2,1

# Screening results (PubChem BioAssay)
